Paper PMC3971662 (The Journal of General Physiology, 2014)
Values joined by “and” are separate entries in the source; they are usually repeats but may differ in a detail not shown here. Equal entries are not always repeated. Where two headings read alike, the source gives them in different places. Each block holds one compound with its values, some of them ahead of it.

Legend:
[1] = molecular target: FL1/WT3 hERG1 channels (F557L) (Homo sapiens, UniProt Q12809, F557L); assay: Two-electrode voltage clamp, concatenated tetramer FL1/WT3 in Xenopus oocytes; assay type: cell-based; conditions: 30 µM ICA
In short: (§1)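 F557L/WT concatenated tetramers were expressed from 50 ng cRNA and recorded 4–8 d later by two-electrode voltage clamp in pH 7.6 HEPES bath, with and without test compound. V0.5act and z came from Boltzmann fits of tails at −70 mV after 4-s steps. Inactivation: 1 s at 40 mV, then 5 s at 30 to −140 mV, with Itail/(Vret−Erev) fitted. Fold increase in Itest at 20 mV over 1–30 µM was fitted logistically (EC50, nH).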

[2] = molecular target: FL4 hERG1 channels (F557L) (Homo sapiens, UniProt Q12809, F557L); assay: Two-electrode voltage clamp, concatenated tetramer FL4 in Xenopus oocytes; assay type: cell-based; conditions: 30 µM ICA, mean ± SEM
In short: as §1

WT4 hERG1 channels = WT4 hERG1 channels (Homo sapiens, UniProt Q12809); assay type: cell-based; conditions: for fold increase in Itest (isochronal, 4 s): 10 µM ICA, stated for WT and WT4 together
In short: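 WT4 tetramers (50 ng cRNA, 4–8 d) were studied by two-electrode voltage clamp in pH 7.6 bath, 2 mM KCl. Tests used 4-s steps, −70 to 50 mV, with tails at −70 mV and Boltzmann fits (V0.5act). Inactivation: 40 mV prepulse, then 5 s at 30 to −140 mV. Concentration-response of Itest at 20 mV or of Itail-max was fitted logistically (EC50, nH). Some Itail-Vret runs used 20 mM KCl bath.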

[3] = molecular target: FL2/WT2 hERG1 channels (F557L) (Homo sapiens, UniProt Q12809, F557L); assay: Two-electrode voltage clamp, concatenated tetramer FL2/WT2 in Xenopus oocytes; assay type: cell-based; conditions: 30 µM ICA, mean ± SEM
In short: as §1

[4] = molecular target: WT3/FL1 hERG1 channels (F557L) (Homo sapiens, UniProt Q12809, F557L); assay: Two-electrode voltage clamp, concatenated tetramer WT3/FL1 in Xenopus oocytes; assay type: cell-based; conditions: 30 µM ICA, mean ± SEM
In short: as §1

[5] = Limit of solubility in extracellular solution; assay type: physicochemical; conditions: extracellular solution pH 7.6, diluted from 20-mM DMSO stock
[6] = molecular target: FL1/WT1/FL1/WT1 hERG1 channels (F557L) (Homo sapiens, UniProt Q12809, F557L); assay type: cell-based; conditions: 30 µM ICA, mean ± SEM
In short: as §1

[7] = molecular target: FL1/WT1/FL2 hERG1 channels (F557L) (Homo sapiens, UniProt Q12809, F557L); assay type: cell-based
In short: as §1

WT hERG1 channels = WT hERG1 channels (Homo sapiens, UniProt Q12809); assay type: cell-based; conditions: for fold increase in Itest (isochronal, 4 s): 10 µM ICA, stated for WT and WT4 together
In short: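 Oocytes were injected with 10 ng cRNA for single WT subunits and recorded 1–3 d later by two-electrode voltage clamp. Bath (mM): 98 NaCl, 2 KCl, 1 CaCl2, 1 MgCl2, 5 HEPES, pH 7.6. Test compound was diluted from a 20 mM DMSO stock just before use. Itest was taken at the end of 4-s steps (−70 to 50 mV); tails at −70 mV were Boltzmann-fitted for V0.5act and z. Mean ± SEM, n = oocytes.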

[8] = molecular target: LE1/WT1/LE1/WT1 hERG1 channels (L646E) (Homo sapiens, UniProt Q12809, L646E); assay type: cell-based; conditions: 10 µM PD, mean ± SEM
In short: (§2)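 Concatenated L646E/WT tetramers: 50 ng cRNA per oocyte, recorded 4–8 d later by two-electrode voltage clamp in pH 7.6 HEPES bath. Activation used 4-s steps, −70 to 50 mV, with Itail at −70 mV Boltzmann-fitted for V0.5act and z. Inactivation used 1 s at 40 mV, then 5 s at 30 to −140 mV; Itail/(Vret−Erev) was Boltzmann-fitted. Fold increase in Itail-max over 1–30 µM was fitted with a logistic equation (EC50, nH).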

[9] = molecular target: LE2/WT2 hERG1 channels (L646E) (Homo sapiens, UniProt Q12809, L646E); assay: Two-electrode voltage clamp, concatenated tetramer LE2/WT2 in Xenopus oocytes; assay type: cell-based; conditions: 10 µM PD, mean ± SEM
In short: as §2

[10] = molecular target: WT3/LE1 hERG1 channels (L646E) (Homo sapiens, UniProt Q12809, L646E); assay: Two-electrode voltage clamp, concatenated tetramer WT3/LE1 in Xenopus oocytes; assay type: cell-based
In short: as §2

[11] = molecular target: LE4 hERG1 channels (L646E) (Homo sapiens, UniProt Q12809, L646E); assay: Two-electrode voltage clamp, concatenated tetramer LE4 in Xenopus oocytes; assay type: cell-based; conditions: 10 µM PD, mean ± SEM
In short: as §2

[12] = molecular target: LE1/WT1/LE2 hERG1 channels (L646E) (Homo sapiens, UniProt Q12809, L646E); assay type: cell-based; conditions: 10 µM PD, mean ± SEM
In short: as §2

[13] = molecular target: LE1/WT3 hERG1 channels (L646E) (Homo sapiens, UniProt Q12809, L646E); assay: Two-electrode voltage clamp, concatenated tetramer LE1/WT3 in Xenopus oocytes; assay type: cell-based
In short: as §2

- limit of solubility [5]: 0.03 mM
SMILES: O=C(Nc1ccc(Oc2ccccc2)cc1)c1cccc([N+](=O)[O-])c1 [ICA, 3-nitro-N-(4-phenoxyphenyl) benzamide]
- V0.5act (half-point of channel activation) ([1]; mean ± SEM): −34.5 ± 1.5 mV
- V0.5inact (V0.5 for C-type inactivation) ([1]; mean ± SEM): 28.5 ± 6.0 mV
- z (equivalent charge) for activation ([1]; mean ± SEM): 4.06 ± 0.39
- z for inactivation ([1]; mean ± SEM): 0.95 ± 0.13
- positive shift in V0.5inact ([1]; n = 4): 70 ± 3 mV
- V0.5act (half-point of channel activation) [2]: −18.7 ± 1.0 mV
- V0.5inact (V0.5 for C-type inactivation) [2]: −98.8 ± 7.8 mV
- z (equivalent charge) for activation [2]: 3.60 ± 0.15
- z for inactivation [2]: 0.69 ± 0.04
- fold increase in Itest (isochronal, 4 s) (WT4 hERG1 channels; at 20 mV): 20 fold
- fold increase in Itest (isochronal, 4 s) (WT4 hERG1 channels; at −30 mV): 4 fold
- effect on Itail at potentials more negative than −100 mV (WT4 hERG1 channels; 30 µM ICA, WT4, bath solution containing 20 mM KCl): did not cause an increase in Itail
- V0.5inact (V0.5 for C-type inactivation) (WT4 hERG1 channels; 30 µM ICA, WT4, mean ± SEM): 57.8 ± 4.1 mV
- z for inactivation (WT4 hERG1 channels; 30 µM ICA, WT4, mean ± SEM): 1.17 ± 0.05
- nH (Hill coefficient) for increase in Itest at 20 mV (WT4 hERG1 channels; ICA, WT4): 1.7
- increase in current at Vt of 20 mV, WT4 channels compared with FL1/WT1/FL2 channels (WT4 hERG1 channels; ICA, ratio WT4 vs FL1/WT1/FL2): ~13 fold
- EC50 (WT4 hERG1 channels; read-out: EC50 for increase in Itest measured at 20 mV, ICA, WT4): 9.1 µM
- V0.5act (half-point of channel activation) [3]: −37.1 ± 0.4 mV
- V0.5inact (V0.5 for C-type inactivation) [3]: −22.4 ± 9.3 mV
- z (equivalent charge) for activation [3]: 3.88 ± 0.48
- z for inactivation [3]: 0.46 ± 0.01
- V0.5act (half-point of channel activation) [4]: −36.7 ± 1.1 mV
- V0.5inact (V0.5 for C-type inactivation) [4]: 49.9 ± 4.0 mV
- z (equivalent charge) for activation [4]: 3.57 ± 0.39
- z for inactivation [4]: 1.21 ± 0.03
- V0.5act (half-point of channel activation) [6]: −29.6 ± 1.6 mV
- V0.5inact (V0.5 for C-type inactivation) [6]: −33.7 ± 16.0 mV
- z (equivalent charge) for activation [6]: 3.00 ± 0.25
- z for inactivation [6]: 0.56 ± 0.03
- V0.5act (half-point of channel activation) ([7]; 30 µM ICA, mean ± SEM): −19.5 ± 2.9 mV
- V0.5inact (V0.5 for C-type inactivation) ([7]; 30 µM ICA, mean ± SEM): −72.5 ± 7.7 mV
- z (equivalent charge) for activation ([7]; 30 µM ICA, mean ± SEM): 2.80 ± 0.22
- z for inactivation ([7]; 30 µM ICA, mean ± SEM): 0.61 ± 0.05
- shift in V0.5inact ([7]; 30 µM ICA, n = 4): 6.6 ± 1.6 mV
- nH (Hill coefficient) for increase in Itest at 20 mV ([7]; ICA): 2.0
- EC50 ([7]; read-out: EC50 for increase in Itest measured at 20 mV, ICA): 11.8 µM
- fold increase in Itest (isochronal, 4 s) (WT hERG1 channels; at 20 mV): 20 fold
- fold increase in Itest (isochronal, 4 s) (WT hERG1 channels; at −30 mV): 4 fold

SMILES: O=C(O)c1ccccc1Nc1ccc(CCc2ccc(Cl)c(Cl)c2)cc1 [PD, 2-(4-[2-(3,4-dichloro-phenyl)-ethyl]-phenylamino)-benzoic acid]
- V0.5act (half-point of channel activation) [8]: −32.7 ± 0.8 mV
- V0.5inact (V0.5 for C-type inactivation) [8]: −43.3 ± 3.4 mV
- z (equivalent charge) for activation [8]: 3.45 ± 0.19
- z for inactivation [8]: 1.22 ± 0.07
- increase in Itest measured at the end of 4-s pulses (WT4 hERG1 channels; 10 µM PD, WT4): about twofold
- increase in Itail (WT4 hERG1 channels; 10 µM PD, WT4, Vret −140 mV after 1-s pulse to 40 mV): 68%
- V0.5act (half-point of channel activation) (WT4 hERG1 channels; 10 µM PD, WT4, mean ± SEM): −26.7 ± 1.0 mV
- V0.5inact (V0.5 for C-type inactivation) (WT4 hERG1 channels; 10 µM PD, WT4, mean ± SEM): −39.4 ± 4.6 mV
- z (equivalent charge) for activation (WT4 hERG1 channels; 10 µM PD, WT4, mean ± SEM): 3.07 ± 0.30
- z for inactivation (WT4 hERG1 channels; 10 µM PD, WT4, mean ± SEM): 1.26 ± 0.17
- V0.5act (half-point of channel activation) [9]: −31.3 ± 1.0 mV
- V0.5inact (V0.5 for C-type inactivation) [9]: −45.5 ± 2.8 mV
- z (equivalent charge) for activation [9]: 3.94 ± 0.12
- z for inactivation [9]: 1.19 ± 0.08
- EC50 [10]: 4.8 µM
- V0.5act (half-point of channel activation) ([10]; 10 µM PD, WT3/LE1, mean ± SEM): −27.1 ± 1.3 mV and −27.1 ± 1.29 mV
- V0.5inact (V0.5 for C-type inactivation) ([10]; 10 µM PD, WT3/LE1, mean ± SEM): −33.5 ± 3.7 mV
- z (equivalent charge) for activation ([10]; 10 µM PD, WT3/LE1, mean ± SEM): 3.44 ± 0.16
- z for activation (Figure 6 legend) ([10]; 10 µM PD, WT3/LE1, mean ± SEM): 3.44 ± 0.16
- z for inactivation ([10]; 10 µM PD, WT3/LE1, mean ± SEM): 1.44 ± 0.19
- nH (Hill coefficient) for fold increase in Itail-max ([10]; PD, WT3/LE1): 1.4
- V0.5act (half-point of channel activation) [11]: −32.6 ± 1.2 mV
- V0.5inact (V0.5 for C-type inactivation) [11]: −43.6 ± 2.2 mV
- z (equivalent charge) for activation [11]: 3.55 ± 0.25
- z for inactivation [11]: 1.52 ± 0.05
- V0.5act (half-point of channel activation) [12]: −30.3 ± 1.4 mV
- V0.5inact (V0.5 for C-type inactivation) [12]: −47.7 ± 4.0 mV
- z (equivalent charge) for activation [12]: 3.55 ± 0.15
- z for inactivation [12]: 1.31 ± 0.08
- increase in Itest measured at the end of 4-s pulses (WT hERG1 channels; 10 µM PD, WT hERG1): about twofold
- V0.5act (half-point of channel activation) (WT hERG1 channels; 10 µM PD, WT hERG1, mean ± SEM): −29.2 ± 14 mV
- V0.5inact (V0.5 for C-type inactivation) (WT hERG1 channels; 10 µM PD, WT hERG1, mean ± SEM): −34.7 ± 4.2 mV
- z (equivalent charge) for activation (WT hERG1 channels; 10 µM PD, WT hERG1, mean ± SEM): 3.07 ± 0.34
- z for inactivation (WT hERG1 channels; 10 µM PD, WT hERG1, mean ± SEM): 1.19 ± 0.09
- EC50 [13]: 4.6 µM
- V0.5act (half-point of channel activation) ([13]; 10 µM PD, LE1/WT3, mean ± SEM): −30.1 ± 1.6 mV
- V0.5inact (V0.5 for C-type inactivation) ([13]; 10 µM PD, LE1/WT3, mean ± SEM): −44.6 ± 2.7 mV
- z (equivalent charge) for activation ([13]; 10 µM PD, LE1/WT3, mean ± SEM): 4.20 ± 0.07
- z for activation (Figure 6 legend) ([13]; 10 µM PD, LE1/WT3, mean ± SEM): 4.2 ± 0.07
- z for inactivation ([13]; 10 µM PD, LE1/WT3, mean ± SEM): 1.24 ± 0.10
- nH (Hill coefficient) for fold increase in Itail-max ([13]; PD, LE1/WT3): 1.1
